Assay results as given in ChEMBL document CHEMBL3407383, “Design, synthesis and biological profile of new inhibitors of multidrug resistance associated proteins carrying a polycyclic scaffold” (Eur J Med Chem, 2015).
Calls of active or inactive are those of the source. The calls are words filed in the database; no cut-off is given here.

Key:
[1] = molecular target: T1, ATP-dependent translocase ABCB1 (Homo sapiens, UniProt P08183); assay: Reversal of human MDR1-mediated drug efflux in mouse L5178 cells using rhodamine 123 as substrate assessed as fluorescence activity ratio at 40 uM incubated for 10 mins prior to substrate addition measured after 20 mins by FACScan flow cytometry relative to control; assay type: cell-based; settings: l5178, 20 min
T1 sequence (P08183 whole entry): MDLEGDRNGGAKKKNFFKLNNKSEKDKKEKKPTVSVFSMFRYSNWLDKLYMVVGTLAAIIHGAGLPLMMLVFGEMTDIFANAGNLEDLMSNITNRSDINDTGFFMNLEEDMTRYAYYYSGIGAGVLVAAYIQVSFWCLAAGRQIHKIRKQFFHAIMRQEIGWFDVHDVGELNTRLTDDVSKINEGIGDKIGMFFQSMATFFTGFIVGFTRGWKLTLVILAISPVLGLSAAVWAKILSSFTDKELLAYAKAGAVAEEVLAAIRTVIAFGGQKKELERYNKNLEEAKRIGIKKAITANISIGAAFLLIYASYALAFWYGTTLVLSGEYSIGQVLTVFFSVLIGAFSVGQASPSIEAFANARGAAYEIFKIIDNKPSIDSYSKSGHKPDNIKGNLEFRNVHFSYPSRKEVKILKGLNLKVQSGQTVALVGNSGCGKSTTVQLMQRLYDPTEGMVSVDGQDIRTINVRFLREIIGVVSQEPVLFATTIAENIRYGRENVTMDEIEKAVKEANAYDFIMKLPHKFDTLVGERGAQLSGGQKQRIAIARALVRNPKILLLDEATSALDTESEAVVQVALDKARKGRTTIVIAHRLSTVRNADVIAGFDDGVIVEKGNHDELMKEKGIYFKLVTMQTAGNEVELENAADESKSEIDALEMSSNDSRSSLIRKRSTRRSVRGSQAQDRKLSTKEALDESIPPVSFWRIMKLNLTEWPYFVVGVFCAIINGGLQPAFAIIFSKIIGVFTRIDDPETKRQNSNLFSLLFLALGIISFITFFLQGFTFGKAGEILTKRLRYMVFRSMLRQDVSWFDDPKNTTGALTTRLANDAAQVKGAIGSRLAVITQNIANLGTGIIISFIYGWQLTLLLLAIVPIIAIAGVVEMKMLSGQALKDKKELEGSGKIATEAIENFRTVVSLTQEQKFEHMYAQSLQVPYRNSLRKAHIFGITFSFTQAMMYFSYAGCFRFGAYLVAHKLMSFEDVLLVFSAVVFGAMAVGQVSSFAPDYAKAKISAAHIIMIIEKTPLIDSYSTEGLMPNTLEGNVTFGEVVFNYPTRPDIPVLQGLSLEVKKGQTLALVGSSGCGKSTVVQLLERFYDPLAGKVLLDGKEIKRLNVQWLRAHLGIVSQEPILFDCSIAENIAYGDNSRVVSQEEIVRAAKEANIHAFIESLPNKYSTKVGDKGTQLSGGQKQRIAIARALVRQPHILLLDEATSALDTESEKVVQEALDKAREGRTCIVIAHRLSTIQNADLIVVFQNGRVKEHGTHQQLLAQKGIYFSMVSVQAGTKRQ

[2] = molecular target: T1, ATP-dependent translocase ABCB1; assay: Reversal of human MDR1-mediated drug efflux in mouse L5178 cells using rhodamine 123 as substrate assessed as fluorescence activity ratio at 4 uM incubated for 10 mins prior to substrate addition measured after 20 mins by FACScan flow cytometry relative to control; assay type: cell-based; settings: l5178, 20 min
[3] = molecular target: T2, Multidrug resistance protein 1/Multidrug resistance associated protein 1 (Homo sapiens, UniProt P33527+P08183); assay: Inhibition of MDR1/MRP1 overexpressed in doxorubicin-resistant human HL60R cells assessed as DXR accumulation at 10 uM incubated for 2 hrs prior to DXR challenge measured after 2 hrs by fluorescence assay relative to control; assay type: cell-based
Outline: (§1)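 HL60 and HL60R cells (2.5 × 10^5 cells/mL) preincubated 2 h with compound, then 2 h with 10 µM DXR. Washed twice in cold PBS, resuspended at 1 × 10^6 cells/mL. Anthracycline fluorescence read immediately by flow cytometry (excitation 488 nm, emission 600 nm, log scale). Mean ± SD, ≥3 independent experiments; one-way ANOVA versus HL60R.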

HL60R [4] = assay: Potentiation of doxorubicin-induced cytotoxicity in human HL60R cells at 10 uM incubated for 2 hrs prior to doxorubicin challenge measured after 24 to 48 hrs by trypan blue staining-based haemocytometry; assay type: functional, cell-based
Outline: (§2)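 HL60R cells seeded at 1.5 × 10^5 cells/mL; after 24 h, exposed to compound (10 µM) for 2 h, then 10 µM DXR added. Viable cells counted by Trypan Blue exclusion in a Bürker haemocytometer at 24 and 48 h. Mean ± SD, at least three independent experiments.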

[5] = Lipophilicity, log P of the compound; assay type: physicochemical; settings: octanol/water
[6] = molecular target: T1, ATP-dependent translocase ABCB1; assay: Reversal of human MDR1-mediated drug efflux in mouse L5178 cells using rhodamine 123 as substrate at 40 uM incubated for 10 mins prior to substrate addition by FACScan flow cytometry relative to verapamil; assay type: cell-based; settings: l5178, 10 min
Outline: (§3)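 L5178 MDR1-transfected and parental mouse lymphoma cells at 2 × 10^6/mL in serum-free McCoy's 5A. Preincubated with compound (0.4–40 µM) for 10 min at room temperature, then rhodamine-123 (5.2 µM final) added for 20 min at 37 °C; washed twice, resuspended in PBS, read by flow cytometry. Verapamil as positive control. R = (MDR treated/MDR control)/(parental treated/parental control).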

[7] = molecular target: T1, ATP-dependent translocase ABCB1; assay: Reversal of human MDR1-mediated drug efflux in mouse L5178 cells using rhodamine 123 as substrate assessed as fluorescence activity ratio at 0.8 uM incubated for 10 mins prior to substrate addition measured after 20 mins by FACScan flow cytometry relative to control; assay type: cell-based; settings: l5178, 20 min; outline: as §3
[8] = Cytotoxicity against human HL60 cells assessed as cell viability at 10 uM by MTT assay; assay type: cell-based; settings: hl-60, 10 µM
[9] = molecular target: T2, Multidrug resistance protein 1/Multidrug resistance associated protein 1; assay: Inhibition of MDR1/MRP1 overexpressed in doxorubicin-resistant human HL60R cells assessed as DXR accumulation at 0.4 uM incubated for 2 hrs prior to DXR challenge measured after 2 hrs by fluorescence assay relative to control; assay type: cell-based; outline: as §1
[10] = molecular target: T2, Multidrug resistance protein 1/Multidrug resistance associated protein 1; assay: Activity at human MDR1/MRP1 overexpressed in doxorubicin-resistant human HL60R cells assessed as ATP consumption at 10 uM after 2 hrs by luminescence assay (reference value: 6350 +/- 303 RLU); assay type: cell-based
Outline: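 HL60R cells at 2.5 × 10^5 cells/mL exposed to 10 µM compound (DMSO solution) for 2 h at 37 °C, 5% CO2; washed twice in cold PBS, resuspended at 1 × 10^6 cells/mL. 1 × 10^5 cells lysed in swab by 20 s agitation; ATP read by luciferase/d-luciferin bioluminescence on a luminometer.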

[11] = Cytotoxicity against human HL60R cells assessed as effect on cell cycle at 10 uM; assay type: cell-based
[12] = molecular target: T1, ATP-dependent translocase ABCB1; assay: Reversal of human MDR1-mediated drug efflux in mouse L5178 cells using rhodamine 123 as substrate assessed as fluorescence activity ratio at 0.4 uM incubated for 10 mins prior to substrate addition measured after 20 mins by FACScan flow cytometry relative to control; assay type: cell-based; settings: l5178, 20 min; outline: as §3
HL60R [13] = assay: Potentiation of doxorubicin-induced cell cycle arrest in human HL60R cells assessed as accumulation at G0/G1 phase at 10 uM after 24 hrs by propidium iodide staining-based flow cytometry; assay type: functional
Outline: (§4)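 HL60R cells treated with compound plus 10 µM DXR for 24 and 48 h. Fixed in 70% ice-cold ethanol at -20 °C overnight, stained with PI 5 µg/mL plus DNase-free RNase A 10 µg/mL in PBS, 30 min at 37 °C in the dark. PI red fluorescence acquired on a linear scale at 600 nm by flow cytometry.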

[14] = Cytotoxicity against human HL60R cells assessed as cell viability at 10 uM by MTT assay; assay type: cell-based
[15] = Cytotoxicity against human HL60 cells assessed as effect on cell cycle at 10 uM; assay type: cell-based; settings: hl-60, 10 µM
[16] = Cell cycle arrest in human HL60R cells assessed as exit from mitosis at 10 uM after 24 hrs by propidium iodide staining-based flow cytometry; assay type: functional; outline: as §4
[17] = Cell cycle arrest in human HL60R cells assessed as accumulation at G2/M phase at 10 uM after 24 hrs by propidium iodide staining-based flow cytometry; assay type: functional; outline: as §4
HL60R [18] = assay: Induction of apoptosis in human HL60R cells assessed as chromatin condensation at 10 uM after 48 hrs by […] staining-based fluorescence microscopy; assay type: functional, cell-based
Outline: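 HL60R cells co-treated 48 h with 10 µM compound plus 10 µM DXR. Cytospun onto slides (150 g, 5 min), PBS-washed, fixed in 4% paraformaldehyde, permeabilized with 0.5% Triton X-100 for 5 min at 4 °C, stained with Hoechst 0,1 mg/mL. Nuclear morphology examined by fluorescence microscopy.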

HL60R [19] = assay: Induction of apoptosis in human HL60R cells assessed as nuclear fragmentation at 10 uM after 48 hrs by […] staining-based fluorescence microscopy
HL60R [20] = assay: Potentiation of doxorubicin-induced cell cycle arrest in human HL60R cells assessed as exit from mitosis at 10 uM after 48 hrs by propidium iodide staining-based flow cytometry; assay type: functional; outline: as §4
HL60R [21] = assay: Potentiation of doxorubicin-induced cytotoxicity in human HL60R cells assessed as restart of cell growth at 10 uM incubated for 2 hrs prior to doxorubicin challenge measured after 24 hrs by trypan blue staining-based haemocytometry relative to control; assay type: functional; outline: as §2
HL60R [22] = assay: Potentiation of doxorubicin-induced cytotoxicity in human HL60R cells assessed as impairment of cell growth at 10 uM incubated for 2 hrs prior to doxorubicin challenge measured up to 24 hrs by trypan blue staining-based haemocytometry; assay type: functional; outline: as §2
HL60R [23] = assay: Potentiation of doxorubicin-induced cell cycle arrest in human HL60R cells assessed as accumulation at G2/M phase at 10 uM after 24 hrs by propidium iodide staining-based flow cytometry; assay type: functional; outline: as §4
HL60R [24] = assay: Potentiation of doxorubicin-induced cytotoxicity in human HL60R cells at 10 uM incubated for 2 hrs prior to doxorubicin challenge measured after 24 hrs by trypan blue staining-based haemocytometry; assay type: functional, cell-based; outline: as §2

SMILES | Ratio [1] | Ratio [2] | inhibition (INH) [3] | Activity (HL60R [4]) | logP [5] | Activity [8] | inhibition (INH) [9] | RLU [10] | Activity [11] | Activity (HL60R [13]) | Activity [14] | Activity [15] | Activity (HL60R [23]) | also measured
O=C1[C@@H]2[C@H]3c4ccccc4[C@H](c4ccccc43)[C@@H]2C(=O)N1CC#CCN1CCN(Cc2ccccc2)CC1 | 85.46 | 54.832 | Active | Active | 2.54 | Non-toxic | Not Active | 3957 | Non-toxic | Active | Non-toxic | Non-toxic | – | Ratio [6]: 15; Ratio [7]: 7.76; Ratio [12]: 2.62
COc1cccc2c1C(=O)c1c(O)c3c(c(O)c1C2=O)C[C@@](O)(C(=O)CO)C[C@@H]3O[C@H]1C[C@H](N)[C@H](O)[C@H](C)O1 | – | – | – | – | – | – | – | – | – | – | – | – | – | Activity [16]: inactive; Activity [17]: Active; Activity (HL60R [18]): Active; Activity (HL60R [19]): Active
O=C1[C@@H]2[C@H]3c4ccccc4[C@H](c4ccccc43)[C@@H]2C(=O)N1CC#CCN1CCN(c2ccccc2)CC1 | 11.52 | 7.56 | Not Active | – | 2.54 | Non-toxic | Not Active | 3650 | Non-toxic | – | Non-toxic | Non-toxic | Active | Ratio [6]: 2; Activity (HL60R [20]): inactive; Activity (HL60R [21]): inactive; Activity (HL60R [22]): Active
O=C1[C@@H]2[C@H]3c4ccccc4[C@H](c4ccccc43)[C@@H]2C(=O)N1CC#CCN1CCC(n2c(=O)[nH]c3ccccc32)CC1 | 44.6 | 6.39 | Not Active | – | 2.54 | Non-toxic | Not Active | 4363 | Non-toxic | – | Non-toxic | Non-toxic | Active | Activity (HL60R [24]): Active
C#CCN1C(=O)[C@@H]2[C@H]3c4ccccc4[C@H](c4ccccc43)[C@@H]2C1=O | – | – | Not Active | – | – | – | – | – | – | – | – | – | – | –
CN1CCN(CC#CCN2C(=O)[C@@H]3[C@H]4c5ccccc5[C@H](c5ccccc54)[C@@H]3C2=O)CC1 | 64.74 | 9.59 | Not Active | – | 2.54 | Non-toxic | Not Active | 3429 | Non-toxic | – | Non-toxic | Non-toxic | Active | Activity (HL60R [20]): inactive; Activity (HL60R [21]): inactive; Activity (HL60R [22]): Active
O=C1[C@@H]2[C@H]3c4ccccc4[C@H](c4ccccc43)[C@@H]2C(=O)N1CC#CCN1CCN(C(c2ccc(F)cc2)c2ccc(F)cc2)CC1 | 33.38 | 28.27 | Active | Active | 6.3 | Non-toxic | Not Active | 4276 | Non-toxic | Active | Non-toxic | Non-toxic | – | Ratio [7]: 8.22; Ratio [12]: 5.19
COc1ccc(CCN(C)CC#CCN2C(=O)[C@@H]3[C@H]4c5ccccc5[C@H](c5ccccc54)[C@@H]3C2=O)cc1OC | – | – | – | Active | – | Toxic | Not Active | 2612 | Toxic | Active | Toxic | Toxic | – | –
